In series [1] the target is T1, human recombinant MAGL (hMAGL) (Homo sapiens, UniProt Q99685).
T1 sequence (Q99685 1-303): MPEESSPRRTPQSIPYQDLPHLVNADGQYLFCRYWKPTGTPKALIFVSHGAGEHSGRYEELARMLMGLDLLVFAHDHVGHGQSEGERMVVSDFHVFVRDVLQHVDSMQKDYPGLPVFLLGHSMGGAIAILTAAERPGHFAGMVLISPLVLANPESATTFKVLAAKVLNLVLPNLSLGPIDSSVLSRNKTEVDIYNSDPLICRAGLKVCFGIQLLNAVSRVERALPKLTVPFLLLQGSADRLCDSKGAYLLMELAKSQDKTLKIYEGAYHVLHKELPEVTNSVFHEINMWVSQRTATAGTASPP
The series is described as follows: human recombinant MAGL inhibition enzyme assay. It is filed as biochemical. The gist of the method: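 Commercial MAGL inhibitor screening kit with human recombinant enzyme, run per the manufacturer's instructions. JZL195 was the positive control. IC50 from dose-response curve fitting, averaged over 3–5 runs.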

Series [2] can be described thus: LogP by shake flask method. It is filed as physicochemical. The following applies: n-octanol/water. A digest of the protocol:
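n-Octanol/water liquid-liquid partition ('shake flask'), following the OECD 107 guideline. Compound quantified in each phase by LC-MS; n = 3.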

Series [3] addresses T2, rat brain MAGL (Rattus norvegicus, UniProt Q8R431).
T2 sequence (Q8R431 1-303): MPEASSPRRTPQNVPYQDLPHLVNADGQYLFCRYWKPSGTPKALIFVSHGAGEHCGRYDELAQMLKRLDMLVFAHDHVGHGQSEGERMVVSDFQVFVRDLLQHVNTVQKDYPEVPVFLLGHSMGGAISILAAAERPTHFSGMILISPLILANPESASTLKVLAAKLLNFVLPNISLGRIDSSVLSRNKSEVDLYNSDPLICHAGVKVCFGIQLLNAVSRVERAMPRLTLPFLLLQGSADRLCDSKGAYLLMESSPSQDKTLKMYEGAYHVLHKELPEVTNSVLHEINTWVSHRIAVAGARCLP
Nature of the series: [3H]2-OG hydrolysis assay. The following applies: for IC50: IC50, inhibition of [3H]2-OG hydrolysis, 0.5 μM [3H]2-OG; for pIC50 in [3H]2-OG assay: positive control. It is filed as biochemical. A digest of the protocol: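 Rat brain preparation, test compound and buffer (10 mM Tris-HCl, 1 mM EDTA, pH 7.4) were preincubated 0–60 min. [3H]2-OG diluted with unlabelled 2-OG was then added to 0.5 μM final, with 0.125% w/v fatty acid-free BSA. Kinetics: no preincubation, 2 min incubation. Reversibility: 60 min preincubation, then 20-fold dilution. JZL184 was the positive control. Means of 3–4 runs.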

In series [4] the target is T3, ABHD6 (Mus musculus, UniProt Q8R2Y0).
T3 sequence (Q8R2Y0 1-336): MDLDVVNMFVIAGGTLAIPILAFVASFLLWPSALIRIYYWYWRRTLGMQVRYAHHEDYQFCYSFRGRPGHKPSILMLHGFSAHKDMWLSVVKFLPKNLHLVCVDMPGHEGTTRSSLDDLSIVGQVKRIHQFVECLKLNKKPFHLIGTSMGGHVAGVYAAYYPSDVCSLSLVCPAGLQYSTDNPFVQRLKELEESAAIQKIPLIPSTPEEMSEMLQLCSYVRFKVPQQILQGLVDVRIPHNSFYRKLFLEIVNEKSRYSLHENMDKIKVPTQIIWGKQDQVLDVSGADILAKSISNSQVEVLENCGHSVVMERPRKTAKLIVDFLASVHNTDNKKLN
Nature of the series: activity based protein profiling. Format: biochemical. The following applies: up to 10 μM concentration. The gist of the method:
(§1)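 Mouse brain membrane proteome (1 mg/mL) preincubated with DMSO or test compound (1 and 10 μM) for 30 min at 37 °C. FP-rhodamine (1 μM final) was then added for 1–180 min at room temperature. Samples were separated by SDS-PAGE and read by in-gel fluorescence. Band intensity is given relative to DMSO (100%). MJN110 was the positive control; 3 runs.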

For series [5], the target named is CB2 (Homo sapiens, UniProt P34972). The series is described as follows: CB2 receptor agonist and antagonist assays. The following applies: up to 30 μM concentration. It is filed as cell-based. A digest of the protocol:
(§2)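 Run by the NIMH Psychoactive Drug Screening Program to its published protocols, in agonist and antagonist formats. CP55940 was the agonist control at both receptors. Rimonabant was the CB1 antagonist control and SR144528 the CB2 antagonist control. Dose-response curves were generated, averaged over 3–5 runs.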

Series [6] has as its target CB1 (Homo sapiens, UniProt P21554). The series is described as follows: CB1 receptor agonist and antagonist assays. It is filed as cell-based. The following applies: up to 30 μM concentration. The gist of the method:
as §2

For series [7], the target named is T4, ABHD12 (Mus musculus, UniProt Q99LR1).
T4 sequence (Q99LR1 1-398): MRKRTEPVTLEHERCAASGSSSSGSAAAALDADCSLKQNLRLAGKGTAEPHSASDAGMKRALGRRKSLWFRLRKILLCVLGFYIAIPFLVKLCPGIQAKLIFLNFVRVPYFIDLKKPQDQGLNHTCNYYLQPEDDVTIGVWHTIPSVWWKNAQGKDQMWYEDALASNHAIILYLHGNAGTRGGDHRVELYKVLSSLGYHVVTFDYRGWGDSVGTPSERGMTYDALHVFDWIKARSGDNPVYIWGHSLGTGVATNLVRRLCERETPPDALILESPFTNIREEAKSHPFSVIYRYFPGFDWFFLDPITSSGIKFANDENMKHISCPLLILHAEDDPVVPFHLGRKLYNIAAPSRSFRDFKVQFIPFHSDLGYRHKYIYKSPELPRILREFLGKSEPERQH
Nature of the series: activity based protein profiling. Format: biochemical. The following applies: up to 10 μM concentration. The gist of the method:
as §1

Series [8] deals with T5, FAAH (Rattus norvegicus, UniProt P97612).
T5 sequence (P97612 1-579): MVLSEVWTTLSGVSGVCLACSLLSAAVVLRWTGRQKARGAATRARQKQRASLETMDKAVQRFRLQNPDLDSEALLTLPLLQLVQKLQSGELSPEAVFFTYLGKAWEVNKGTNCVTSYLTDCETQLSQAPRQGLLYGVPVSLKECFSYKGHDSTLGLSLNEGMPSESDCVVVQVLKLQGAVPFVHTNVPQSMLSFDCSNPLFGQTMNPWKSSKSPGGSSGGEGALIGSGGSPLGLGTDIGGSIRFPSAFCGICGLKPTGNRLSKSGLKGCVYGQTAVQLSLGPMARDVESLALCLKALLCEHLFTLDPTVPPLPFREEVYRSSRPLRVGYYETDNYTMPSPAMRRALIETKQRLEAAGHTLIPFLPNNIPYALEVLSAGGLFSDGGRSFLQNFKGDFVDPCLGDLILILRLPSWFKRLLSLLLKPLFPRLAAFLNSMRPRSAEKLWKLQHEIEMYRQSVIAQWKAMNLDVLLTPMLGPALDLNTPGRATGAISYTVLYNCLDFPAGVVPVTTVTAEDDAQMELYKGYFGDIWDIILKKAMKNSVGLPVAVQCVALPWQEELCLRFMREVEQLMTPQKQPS
The series is described as follows: [3H]AEA hydrolysis assay. Format: biochemical.

Series [9] has as its system brain. The series is described as follows: PET brain uptake of 19. The following applies: in vivo.
The target in series [10] is T2, rat brain MAGL. The following applies: read-out: IC50, inhibition of [3H]2-OG hydrolysis, cited from earlier work.

Molecules are shown by their SMILES. Like-named read-outs stand apart in the source and are kept apart here.

A word on the IC50: it is the concentration that gives 50% inhibition. The term logP denotes the decadic logarithm of the partition coefficient of the neutral form, usually between octanol and water. A low value points to a more hydrophilic compound. The Ki is a measure of affinity in units of concentration, obtained from inhibition or displacement.

Chain of CB2 (P34972 whole entry, species assumed): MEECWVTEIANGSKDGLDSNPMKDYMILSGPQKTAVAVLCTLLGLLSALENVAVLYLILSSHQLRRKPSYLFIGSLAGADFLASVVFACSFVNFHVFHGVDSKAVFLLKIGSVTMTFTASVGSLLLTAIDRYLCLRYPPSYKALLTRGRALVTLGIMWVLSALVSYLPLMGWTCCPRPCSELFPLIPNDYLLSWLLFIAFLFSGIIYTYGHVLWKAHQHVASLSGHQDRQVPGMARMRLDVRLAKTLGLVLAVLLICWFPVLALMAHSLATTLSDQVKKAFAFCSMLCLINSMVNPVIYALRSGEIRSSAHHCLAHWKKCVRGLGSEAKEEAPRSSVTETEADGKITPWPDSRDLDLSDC
Chain of CB1 (P21554 whole entry, species assumed): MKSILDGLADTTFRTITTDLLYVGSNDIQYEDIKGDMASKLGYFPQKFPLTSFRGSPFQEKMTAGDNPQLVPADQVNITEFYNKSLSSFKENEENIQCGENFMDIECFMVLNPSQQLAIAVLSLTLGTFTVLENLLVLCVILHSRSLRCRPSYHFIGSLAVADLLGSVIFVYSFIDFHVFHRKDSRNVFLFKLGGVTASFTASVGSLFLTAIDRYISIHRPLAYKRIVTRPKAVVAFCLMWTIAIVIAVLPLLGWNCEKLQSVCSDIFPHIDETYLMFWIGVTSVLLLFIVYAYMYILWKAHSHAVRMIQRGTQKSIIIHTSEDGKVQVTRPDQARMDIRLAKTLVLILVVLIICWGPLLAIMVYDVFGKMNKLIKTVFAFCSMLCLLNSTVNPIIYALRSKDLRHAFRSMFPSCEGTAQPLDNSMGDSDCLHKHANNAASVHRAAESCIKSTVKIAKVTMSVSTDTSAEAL

`O=C(OC(C(F)(F)F)C(F)(F)F)N1CC(c2nc(-c3ccc(F)cc3)no2)C1` [Compound 8, 1,1,1,3,3,3-hexafluoropropan-2-yl 3-(3-(4-fluorophenyl)-1,2,4-oxadiazol-5-yl)azetidine-1-carboxylate]: the IC50 in [1] worked out at 13.4 nM. Also, the logP in series [2] came to 1.45 ± 0.01.

Molecule `O=C(OC(C(F)(F)F)C(F)(F)F)N1CC(c2nc(-c3cccc(F)c3)no2)C1` [Compound 9, 1,1,1,3,3,3-hexafluoropropan-2-yl 3-(3-(3-fluorophenyl)-1,2,4-oxadiazol-5-yl)azetidine-1-carboxylate] returned a logP in series [2] of 1.42 ± 0.11.

`COc1ccc(-c2noc(C3CN(C(=O)OC(C(F)(F)F)C(F)(F)F)C3)n2)cc1` [Compound 10, 1,1,1,3,3,3-hexafluoropropan-2-yl 3-(3-(4-methoxyphenyl)-1,2,4-oxadiazol-5-yl)azetidine-1-carboxylate]: the IC50 in [1] amounted to 12.7 nM; in [3] (60 min of pre-incubation), 0.68 nM; in series [3] (without pre-incubation) it was 3.9 nM. In series [3], this molecule registered a Ki of 1.03 nM. Moreover, the time-dependency of inhibition result in series [3] (0.2, 0.6 and 1 nM inhibitor) was “time-dependent inhibition”. Besides, the binding mechanism entry in [3] (dilution experiments and ABPP time course) was “irreversible binding mechanism”. Further, the “interaction with ABHD6” value in series [4] is reported as “No significant interactions”. The “interaction with CB2” value in series [5] is reported as “No significant interactions”. Also, in series [6], the “interaction with CB1” value is given as “No significant interactions”. Moreover, in series [7], the “interaction with ABHD12” value was “No significant interactions”. In addition, the “selectivity towards MAGL over FAAH” value in series [8] is 30–50 fold. The logP in series [2] was determined as 1.23 ± 0.1.

`COc1cccc(-c2noc(C3CN(C(=O)OC(C(F)(F)F)C(F)(F)F)C3)n2)c1` [Compound 11, 1,1,1,3,3,3-hexafluoropropan-2-yl 3-(3-(3-methoxyphenyl)-1,2,4-oxadiazol-5-yl)azetidine-1-carboxylate] returned a logP in [2] of 1.17 ± 0.14.

As to `O=C(OC(C(F)(F)F)C(F)(F)F)N1CC(c2nc(-c3ccc(F)cc3)no2)C1` [Compound 19, ^11C-carbonyl labeled 1,1,1,3,3,3-hexafluoropropan-2-yl 3-(3-(4-fluorophenyl)-1,2,4-oxadiazol-5-yl)azetidine-1-carboxylate], the “peak SUV in brain” value in series [9] is listed as “ca. 1.4 SUV”.

Take `O=C(Oc1ccc([N+](=O)[O-])cc1)N1CCC(C(O)(c2ccc3c(c2)OCO3)c2ccc3c(c2)OCO3)CC1` [JZL184]: the IC50 was 350 nM in series [10] (preincubation 0 min), 12 nM in [10] (preincubation 30 min) and 5.8 nM in series [10] (preincubation 60 min). For the same molecule, the entries for the “pIC50 in [3H]2-OG assay” value in series [3] (60 min preincubation) and in [3] (without preincubation) were 8.24±0.02 and 6.46±0.04, respectively.

For the molecule `O=C(Oc1ccc([N+](=O)[O-])cc1)N1CCN(Cc2cccc(Oc3ccccc3)c2)CC1` [JZL195, reference compound], in series [1] (4.4 μM, positive control), the “block of human recombinant MAGL hydrolysis” value was “completely blocked”.
